TAAR1 antagonist: antagonists of human TAAR1; 360,000 compounds, 1.5% hits; Q96RJ0; inhibition, % at 3 µM; CHO RD-HGA16 TAAR1, Fluo-8 calcium fluorescence, antagonist; AID 624466;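 active = inhibition above a per-plate cutoff, the mean inhibition of test compounds on that plate plus 3 SD, cut at about 49% in these data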;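 note: 0% = DMSO plus EC80 beta-PEA response and 100% = DMSO alone without agonist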
Target sequence (Q96RJ0 whole entry, looked up): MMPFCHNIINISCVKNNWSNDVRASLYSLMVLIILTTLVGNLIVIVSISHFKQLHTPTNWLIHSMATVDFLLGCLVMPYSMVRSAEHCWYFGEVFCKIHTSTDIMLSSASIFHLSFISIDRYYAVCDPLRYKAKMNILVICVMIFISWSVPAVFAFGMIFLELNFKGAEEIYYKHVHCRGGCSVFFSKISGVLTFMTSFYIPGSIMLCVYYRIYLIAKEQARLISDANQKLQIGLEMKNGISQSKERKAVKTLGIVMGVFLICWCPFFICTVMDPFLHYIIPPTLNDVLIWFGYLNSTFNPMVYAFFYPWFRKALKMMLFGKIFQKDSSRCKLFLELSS
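Test system – hTAAR1-expressing CHO RD-HGA16 cells, Gα16-coupled · Also added – β-PEA at EC80 concentration, post-compound challenge · Compound – 3 µM, single point · Incubation – dye loading 75 min at 37 °C, then 30 min room temperature · Measured by – Fluo-8 intracellular calcium dye fluorescence, real-time kinetic reads · Benchmarks – vehicle and agonist controls · Replicates – singlicate, one well per test compound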
TAAR1 ag: agonists of human TAAR1; Q96RJ0; CHO RD-HGA16 TAAR1, Fluo-8 calcium fluorescence; vehicle wells 0%, saturating PEA agonist 100%; activation, % at 3 µM; 360,000 compounds, 0.99% hits; AID 624467;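 active = activation above the mean activation of all test compounds in the run plus 3 SD, cut at about 38% in these data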
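Test system: RD-HGA16 (CHO) cells co-expressing Gα16 and hTAAR1; dosing: one-point dosing at 3 µM (nominal); timing: 17-24 h seeding, 75 min 37 °C dye, 30 min RT; signal: kinetic Fluo-8 calcium fluorescence; read-out basis: % activation relative to PEA EC100 response; controls: DMSO and PEA EC100; replicates: n 1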
OX1R antag-1: antagonists of human orexin 1 receptor (OX1R) | O43613 | AID 485270 | OX1R-expressing cells, FRET antagonist read-out | inhibition, % at 6.6 µM | 330,000 compounds, 1.8% hits; in the data active = inhibition mostly above about 38%, no sharp cut-off; inactive = mostly below about 40%;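 note: 0% = agonist challenge alone and 100% = reference antagonist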
GPR7 antag: blocks human GPR7 receptor signaling. AID 1861. 290,000 compounds, 1.1% hits. GPR7-expressing cells, fluorescence antagonist assay. inhibition, % at 4.4 µM; in the data active = inhibition above about 16%, passing the limit was not always enough;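 note: cells stimulated with the agonist NPW; 0% = agonist with vehicle and 100% = vehicle without agonist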
CHO parental Ca: counter-screen for OX1R antagonists: effect in parental CHO cells; parental CHO-K1, ATP-induced calcium, Fluo-8 fluorescence; inhibition, % at 5.6 µM; 330,000 compounds, 0.63% hits; AID 463079;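 active = inhibition above that plate's mean sample inhibition plus 3 SD, cut at about 26% in these data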;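 note: 0% = ATP-challenged DMSO wells and 100% = DMSO wells without ATP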
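Measured by: calcium-sensitive Fluo-8 fluorescence / Test system: CHO parental line / Controls: ATP-challenged DMSO wells low, unchallenged DMSO wells high / Measure: % inhibition / Compound: single nominal dose of 5.6 µM per compound / Replicates: single well per compound, no replicates / Reagent: ATP as calcium-mobilizing challenge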
OX1R antag-2: human HCRTR1 antagonism. 330,000 compounds, 0.43% hits. inhibition, % at 5 µM. CHO/OX1R cells, Fluo-8 calcium fluorescence, orexin A. O43613;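 active = inhibition above its plate's threshold, mean inhibition of all tested compounds on the plate plus 3 SD, cut at about 37% in these data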;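 note: 0% = orexin A challenge wells and 100% = SB-334867-A antagonist wells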
Starred values were filed as active, the others as inactive; . = not tested or not shown. Only some compounds are listed: those with a hit (about 4.5% of all), similar ones and a draw of the others.

SMILES	TAAR1 antagonist	TAAR1 ag	OX1R antag-1	GPR7 antag	CHO parental Ca	OX1R antag-2
CC(C)(C)OC(=O)N1CCc2onc(-c3ccc(-n4cc(C5=CCCCC5)nn4)cc3)c2C1=O	-19.5	-0.6	.	.	.	.
O=C(N/N=C/c1ccncc1)c1cc2c(ccc3ccccc32)o1	20.7	6.4	37.5	6.5	-0.5	1.1
CN1CCN(C(=O)c2cc3c(s2)-c2ccccc2S(=O)(=O)C3)CC1	-11.0	1.2	41.9	-4.1	-9.9	-9.1
CC(C)NC(=O)c1ccc2c(=O)n(CC3CCCO3)c(=S)[nH]c2c1 (centres undefined)	-10.7	1.1	7.7	17.4*	-5.5	-11.8
COc1ccc(CCNc2ccc([N+](=O)[O-])cn2)cc1	21.6	3.7	.	7.3	.	.
CC(C)N1CCOC1c1ccccc1 (centres undefined)	-3.7	1.4	.	.	.	.
O=C(Nc1ccncc1)C1CC(=O)N(c2ccccc2)C1 (centres undefined)	16.4	0.2	.	.	.	.
COc1ccc(-c2cn[nH]c2-c2ccc(OCc3ccccc3)cc2O)cc1	9.8	-1.2	8.5	-15.9	54.3*	15.6
CC1(C)CC[C@]2(C(=O)O[C@@H]3OC(CO)[C@@H](O)[C@H](O)[C@H]3O)CC[C@]3(C)C(=CCC4[C@@]5(C)CC[C@H](O[C@@H]6OC(C(=O)O)[C@@H](O)[C@H](O)[C@H]6O)C(C)(C)C5CC[C@]43C)[C@@H]2C1 (some centres undefined)	27.3	17.5	11.9	.	100.0*	87.9*
CCOC(=O)C1CCCN(S(=O)(=O)c2ccc(S(=O)(=O)N3CCCC3)cc2)C1 (centres undefined)	1.6	5.4	35.6	.	36.9*	10.2
CCOc1ncccc1C(=O)Nc1nnc(C)s1	-7.5	0.9	14.5	-4.8	-13.0	1.4
CN1CCc2c(sc(NC(=O)c3ccc(S(=O)(=O)N4CCc5ccccc54)cc3)c2C(N)=O)C1	50.0*	27.2	23.1	5.9	-4.1	-1.4
O=C(CS(=O)(=O)c1ccc(F)cc1)Nc1nnc(-c2ccccc2Cl)o1	2.0	1.8	45.4*	.	-12.4	-10.6
Cc1ccc(S(=O)(=O)Nc2ccc3nc(N)sc3c2)cc1	23.4	4.9	18.5	-1.2	33.8*	32.0
CCN(c1ccccc1)S(=O)(=O)c1ccc(OC)c(NC(=O)Cc2ccccc2OC)c1	-9.8	0.6	22.2	.	-7.3	8.2
O=C(NCCn1cc(SCc2ccccc2)c2ccccc21)c1ccccc1F	63.6*	1.1	17.0	-9.1	65.6*	-2.7
O=[N+]([O-])c1ccc(Sc2ncccn2)c([N+](=O)[O-])c1	-7.5	0.4	66.5*	-4.2	-3.2	-7.9
O=C(NCc1ccccc1)c1cccc(COc2ccccc2Cl)c1	45.0	12.5	40.7	13.9	57.0*	21.0
COC1=CC(=O)OC(c2ccccc2C(F)(F)F)C1 (centres undefined)	-5.7	-0.7	.	.	.	.
Cc1ccc(CNCc2cc(Cl)ccc2O)cc1	7.6	38.2*	19.5	.	-19.3	-5.3
Nc1nc(CSc2nc3ccccc3s2)nc(Nc2ccccc2)n1	.	.	92.2*	-11.5	-29.7	60.3*
CCCSc1nnc2nc3c(nn12)c1ccccc1n3C	-22.0	-2.7	66.0*	-1.6	1.1	1.8
CC1(C(=O)Nc2ccc3c(c2)OCCO3)CN(S(C)(=O)=O)CC(=O)N1CCc1ccccc1F (centres undefined)	-0.1	4.9	.	.	.	.
Cc1cc(C(C)C)n2c(nc3ccccc32)c1C#N	.	.	10.9	-9.5	-6.7	-16.5
COC(=O)C1=C(C)N(Cc2ccccc2C(F)(F)F)C(=NCc2cccc(C(F)(F)F)c2)NC1CCc1ccccc1 (centres undefined)	-19.3	1.9	.	.	.	.
O=C(Nc1ccccc1)N1CCN(c2ccccc2)CC1	-5.2	3.2	.	.	.	.
CCCc1cc(C(=O)Nc2ccc(CC)cc2)no1	-17.0	2.0	27.9	-9.9	-6.4	-26.2
Cn1c(NCCc2ccncc2)nc2cc(-c3ccccc3)sc2c1=O	-27.0	4.3	.	.	.	.

Screening results: PubChem BioAssay, The Scripps Research Institute Molecular Screening Center
